Activity data for 4 compounds are collected here from ChEMBL document CHEMBL1142454, “Synthesis and evaluation of novel 4-amino-4,6-androstadiene-3,17-dione: an analog of formestane” (2008).

Assay type in all cases: functional
Design in all cases: scale not given: the % may be the effect or the level left

One experiment concerns A549. The experiment is described as follows: Antitumor activity against human A549/ATCC cells assessed as reduction of cell growth at 10 uM after 48 hrs by SRB assay. An outline of the steps: (§1)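 NCI 60-cell-line primary screen, single dose 10^-5 M (final). Cells grown in RPMI 1640 with 5% FBS and 2 mM L-glutamine, seeded at 5000–40,000 cells/well and preincubated 24 h at 37 °C, 5% CO2. Compound is dissolved in DMSO, diluted in medium with gentamicin, and exposed 48 h. Cells are fixed with 10% TCA (final) and stained with 0.4% SRB; absorbance is read at 515 nm. Readout is growth percentage.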
(The SRB assay estimates cell density from bound dye.)

Another experiment relates to SF-295. The experiment in a line: Antitumor activity against human SF-295 cells assessed as reduction of cell growth at 10 uM after 48 hrs by SRB assay. In outline:
as §1

In another experiment the test system is MDA-MB-435. The experiment is described as follows: Antitumor activity against human MDA-MB-435 cells assessed as reduction of cell growth at 10 uM after 48 hrs by SRB assay. An outline of the steps: as §1
For another experiment, the system named is RXF 393. The experiment in a line: Antitumor activity against human RXF 393 cells assessed as reduction of cell growth at 10 uM after 48 hrs by SRB assay. In outline: as §1
The subject of another experiment is SK-MEL-2. The experiment in a line: Antitumor activity against human SK-MEL-2 cells assessed as reduction of cell growth at 10 uM after 48 hrs by SRB assay. An outline of the steps: as §1
In another experiment the test system is HOP-92. The experiment is described as follows: Antitumor activity against human HOP-92 cells assessed as reduction of cell growth at 10 uM after 48 hrs by SRB assay. An outline of the steps:
as §1

Another experiment concerns SNB-19. The experiment in a line: Antitumor activity against human SNB-19 cells assessed as reduction of cell growth at 10 uM after 48 hrs by SRB assay. An outline of the steps:
as §1

The nature of experiment [1]: Antitumor activity against human Hs 578T cells assessed as reduction of cell growth at 10 uM after 48 hrs by SRB assay. In outline:
as §1

For another experiment, the system named is NCI-H226. The experiment is described as follows: Antitumor activity against human NCI-H226 cells assessed as reduction of cell growth at 10 uM after 48 hrs by SRB assay. In outline: as §1
Another experiment concerns NCI-H460. The experiment in a line: Antitumor activity against human NCI-H460 cells assessed as reduction of cell growth at 10 uM after 48 hrs by SRB assay. An outline of the steps:
as §1

For the next experiment, the system named is SK-MEL-28. The experiment in a line: Antitumor activity against human SK-MEL-28 cells assessed as reduction of cell growth at 10 uM after 48 hrs by SRB assay. An outline of the steps: as §1
A further experiment deals with T47D. The experiment is described as follows: Antitumor activity against human T47D cells assessed as reduction of cell growth at 10 uM after 48 hrs by SRB assay. An outline of the steps: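 NCI-60 one-dose primary screen at 10^-5 M final. Cells grown in RPMI 1640 with 5% FBS and 2 mM L-glutamine, plated at 5000–40,000 cells/well and preincubated 24 h at 37 °C, 5% CO2. Drug stocks in DMSO, diluted in medium with gentamicin. Exposure 48 h, then fixed in situ with TCA (10% final) for 60 min at 4 °C. Stained with 0.4% SRB in 1% acetic acid, bound dye solubilized in 10 mM trizma base, absorbance read at 515 nm. Reported as mean growth percent; negative values indicate cell kill.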

A further experiment relates to HCC 2998. The experiment is described as follows: Antitumor activity against human HCC2998 cells assessed as reduction of cell growth at 10 uM after 48 hrs by SRB assay. An outline of the steps:
as §1

In another experiment the test system is OVCAR-4. The experiment in a line: Antitumor activity against human OVCAR4 cells assessed as reduction of cell growth at 10 uM after 48 hrs by SRB assay. An outline of the steps: as §1
The next experiment has as its system LOX IMVI. The experiment in a line: Antitumor activity against human LOXIMVI cells assessed as reduction of cell growth at 10 uM after 48 hrs by SRB assay. An outline of the steps:
as §1

Another experiment concerns NCI-H23. The experiment in a line: Antitumor activity against human NCI-H23 cells assessed as reduction of cell growth at 10 uM after 48 hrs by SRB assay. An outline of the steps:
as §1

Another experiment concerns HCT-15. The experiment in a line: Antitumor activity against human HCT-15 cells assessed as reduction of cell growth at 10 uM after 48 hrs by SRB assay. In outline: as §1
For a further experiment, the system named is SN12C. The experiment is described as follows: Antitumor activity against human SN12C cells assessed as reduction of cell growth at 10 uM after 48 hrs by SRB assay. An outline of the steps: as §1
A further experiment concerns OVCAR-3. The experiment in a line: Antitumor activity against human OVCAR-3 cells assessed as reduction of cell growth at 10 uM after 48 hrs by SRB assay. In outline: as §1
A further experiment concerns SF-539. The experiment in a line: Antitumor activity against human SF-539 cells assessed as reduction of cell growth at 10 uM after 48 hrs by SRB assay. In outline:
as §1

The test system of a further experiment is RPMI-8226. The experiment in a line: Antitumor activity against human RPMI 8226 cells assessed as reduction of cell growth at 10 uM after 48 hrs by SRB assay. An outline of the steps: as §1

On to `C[C@]12CC[C@H]3[C@@H](CCC4=CC(=O)CC[C@@]43CF)[C@@H]1CCC2=O`, for which the Activity in the experiment with A549 stood at 99.26%; with SF-295 it was 106.3%; in the experiment with MDA-MB-435 it was 100.91%; in the experiment on RXF 393, 67.71%; in the experiment on SK-MEL-2, 97.19%; with HOP-92, 113.59%. Besides, the Activity came to 109.3% with SNB-19; 127.96% in experiment [1]; 111.29% in the experiment on NCI-H226; 108.88% in the experiment with NCI-H460; 116.5% with SK-MEL-28; 39.44% with T47D. The Activity in the experiment on HCC 2998 came out at 139.86%; in the experiment with OVCAR-4 it was 98.85%; with LOX IMVI, 96.65%; in the experiment on NCI-H23 it was 106.48%; in the experiment with HCT-15 it was 106.17%; in the experiment on SN12C, 113.5%. Moreover, the figures for the Activity in the experiment on OVCAR-3 and in the experiment on SF-539 were 119.07% and 105.8%, respectively.
Consider `C[C@]12CCC(=O)C(Oc3ccccc3)=C1CC[C@@H]1[C@@H]2CC[C@]2(C)C(=O)CC[C@@H]12`, for which the Activity in the experiment on A549 stood at 100.25%; in the experiment on SF-295, 124.31%; in the experiment on MDA-MB-435 it was 113.61%; in the experiment with RXF 393, 107.93%; in the experiment on SK-MEL-2, 82.37%; in the experiment on HOP-92 it was 87.06%. Further, the Activity was 114.92% in the experiment with SNB-19; 103.5% in experiment [1]; 96.55% with NCI-H226; 77.42% with NCI-H460; 119.81% in the experiment on SK-MEL-28; 116.7% with T47D. The Activity was 128.78% with HCC 2998; 100.72% with OVCAR-4; 101.44% in the experiment with LOX IMVI; 97.57% with NCI-H23; 87.07% in the experiment with RPMI-8226; 94.74% in the experiment with HCT-15. Besides, the Activity worked out at 90.07% in the experiment on SN12C, 121.39% in the experiment with OVCAR-3 and 106.75% in the experiment on SF-539.
As for `C[C@]12CCC(=O)C(N)=C1C=C[C@@H]1[C@@H]2CC[C@]2(C)C(=O)CC[C@@H]12.Cl`, the Activity is reported as 103.34% in the experiment on A549; 105.1% in the experiment on SF-295; 112.52% in the experiment on MDA-MB-435; 95.21% in the experiment with RXF 393; 74.41% with SK-MEL-2; 61.94% in the experiment with HOP-92. For the same compound, the Activity is on record as 102.8% in the experiment on SNB-19; 112.26% in experiment [1]; 96.3% in the experiment with NCI-H226; 83.77% with NCI-H460; 103.4% with SK-MEL-28; 73.66% in the experiment with T47D. The Activity in the experiment with HCC 2998 was 96.01%; in the experiment on OVCAR-4, 61.98%; in the experiment with LOX IMVI it was 60.57%; in the experiment with NCI-H23, 74.07%; with RPMI-8226, -18.11%; with HCT-15, 72.99%. For the same compound, the Activity in the experiment on SN12C stood at 88.53%; in the experiment with OVCAR-3, 64.57%; in the experiment with SF-539, 82.75%.
For `CCOC1=C2CC[C@@H]3[C@H](CC[C@]4(C)C(=O)CC[C@@H]34)[C@@]2(C)CCC1=O`, the Activity stood at 97.79% in the experiment on A549; 114% in the experiment on SF-295; 104.79% with MDA-MB-435; 117.9% in the experiment with RXF 393; 94.48% in the experiment on SK-MEL-2; 92.93% in the experiment with HOP-92. Further, the Activity in the experiment with SNB-19 is 112.3%; in experiment [1] it was 118.13%; in the experiment on NCI-H226, 98.58%; with NCI-H460 it was 83.36%; in the experiment on SK-MEL-28 it was 135.2%; in the experiment on T47D, 117.94%. In addition, the Activity with HCC 2998 stood at 125.75%; in the experiment with OVCAR-4, 96.98%; in the experiment on LOX IMVI it was 100.3%; in the experiment with NCI-H23, 101.11%; with HCT-15, 110.45%; in the experiment with SN12C it was 110.6%. In addition, the Activity in the experiment on OVCAR-3 is 128.63%; with SF-539, 111.3%.
